Data taken from ChEMBL document CHEMBL4823260, “From High-Throughput Screening to Target Validation: Benzo[d]isothiazoles as Potent and Selective Agonists of Human Transient Receptor Potential Cation Channel Subfamily M Member 5 Possessing In Vivo Gastrointestinal Prokinetic Activity in Rodents” (J Med Chem, 2021).
pEC50: −log10 of the molar value.

Legend:
[1] = Apparent permeability across apical to basolateral membrane in human Caco-2 cells incubated for 30 mins by LC-MS/MS analysis; type: ADME, cell-based
[2] = Protein binding in human plasma assessed as unbound fraction measured after 5 hrs by equilibrium dialysis based HPLC/UPLC-MS/MS analysis; type: ADME, cell-free
[3] = target: Transient receptor potential cation channel subfamily A member 1 (Homo sapiens, UniProt O75762); test: Agonist activity at human TRPA1 expressed in HEK cells assessed as increase in menthol-induced intracellular calcium level incubated for 2 hrs by FLIPR assay; type: cell-based
Sequence of Transient receptor potential cation channel subfamily A member 1 (O75762 whole entry): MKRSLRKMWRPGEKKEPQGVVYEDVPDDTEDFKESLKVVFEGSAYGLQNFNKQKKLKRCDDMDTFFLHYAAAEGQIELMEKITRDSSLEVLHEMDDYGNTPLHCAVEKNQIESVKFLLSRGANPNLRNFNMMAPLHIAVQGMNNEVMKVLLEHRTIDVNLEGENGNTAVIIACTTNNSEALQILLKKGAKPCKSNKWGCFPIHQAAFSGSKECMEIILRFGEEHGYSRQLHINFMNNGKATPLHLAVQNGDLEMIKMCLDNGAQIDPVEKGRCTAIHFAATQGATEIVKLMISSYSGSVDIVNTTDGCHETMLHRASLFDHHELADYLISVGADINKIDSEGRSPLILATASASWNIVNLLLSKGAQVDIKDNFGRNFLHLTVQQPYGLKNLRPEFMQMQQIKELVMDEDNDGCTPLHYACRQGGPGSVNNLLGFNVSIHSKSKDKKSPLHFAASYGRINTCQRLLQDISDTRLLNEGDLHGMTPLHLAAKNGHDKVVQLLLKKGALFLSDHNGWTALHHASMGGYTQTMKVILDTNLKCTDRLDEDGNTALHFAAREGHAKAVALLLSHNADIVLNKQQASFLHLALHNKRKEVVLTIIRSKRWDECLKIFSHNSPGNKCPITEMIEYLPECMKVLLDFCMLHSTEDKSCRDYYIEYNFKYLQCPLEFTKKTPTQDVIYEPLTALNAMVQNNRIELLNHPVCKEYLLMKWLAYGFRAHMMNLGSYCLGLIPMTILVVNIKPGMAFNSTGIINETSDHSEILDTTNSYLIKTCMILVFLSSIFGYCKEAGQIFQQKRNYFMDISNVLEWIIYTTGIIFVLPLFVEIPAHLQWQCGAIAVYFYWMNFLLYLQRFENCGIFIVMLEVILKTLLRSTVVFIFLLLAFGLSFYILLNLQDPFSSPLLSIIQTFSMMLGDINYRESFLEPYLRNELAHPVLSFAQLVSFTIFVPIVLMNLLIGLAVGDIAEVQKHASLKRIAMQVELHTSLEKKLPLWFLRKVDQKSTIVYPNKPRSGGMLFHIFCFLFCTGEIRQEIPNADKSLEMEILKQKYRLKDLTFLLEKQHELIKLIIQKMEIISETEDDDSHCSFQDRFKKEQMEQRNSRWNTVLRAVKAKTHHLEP
Procedure, shortened: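 HEK cells stably expressing hTRPA1, plated at 20,000/well 24 h ahead, loaded with calcium-6 dye plus 2.5 mM probenecid for 2 h at 37 °C. First FLIPR addition: 11-point 1:3 concentration series, read for 5 min, scaled to (−)menthol 1 mM final (100% control); pEC50 fitted. Final DMSO 0.5%; run at 37 °C.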

[4] = target: T1, Transient receptor potential cation channel subfamily M member 5 (Homo sapiens, UniProt Q9NZQ8); test: Agonist activity at human TRPM5 expressed in CHO-K1 cells maintained at 80 mV final holding potential by syncroPatch assay; type: cell-based
T1 sequence (Q9NZQ8 whole entry): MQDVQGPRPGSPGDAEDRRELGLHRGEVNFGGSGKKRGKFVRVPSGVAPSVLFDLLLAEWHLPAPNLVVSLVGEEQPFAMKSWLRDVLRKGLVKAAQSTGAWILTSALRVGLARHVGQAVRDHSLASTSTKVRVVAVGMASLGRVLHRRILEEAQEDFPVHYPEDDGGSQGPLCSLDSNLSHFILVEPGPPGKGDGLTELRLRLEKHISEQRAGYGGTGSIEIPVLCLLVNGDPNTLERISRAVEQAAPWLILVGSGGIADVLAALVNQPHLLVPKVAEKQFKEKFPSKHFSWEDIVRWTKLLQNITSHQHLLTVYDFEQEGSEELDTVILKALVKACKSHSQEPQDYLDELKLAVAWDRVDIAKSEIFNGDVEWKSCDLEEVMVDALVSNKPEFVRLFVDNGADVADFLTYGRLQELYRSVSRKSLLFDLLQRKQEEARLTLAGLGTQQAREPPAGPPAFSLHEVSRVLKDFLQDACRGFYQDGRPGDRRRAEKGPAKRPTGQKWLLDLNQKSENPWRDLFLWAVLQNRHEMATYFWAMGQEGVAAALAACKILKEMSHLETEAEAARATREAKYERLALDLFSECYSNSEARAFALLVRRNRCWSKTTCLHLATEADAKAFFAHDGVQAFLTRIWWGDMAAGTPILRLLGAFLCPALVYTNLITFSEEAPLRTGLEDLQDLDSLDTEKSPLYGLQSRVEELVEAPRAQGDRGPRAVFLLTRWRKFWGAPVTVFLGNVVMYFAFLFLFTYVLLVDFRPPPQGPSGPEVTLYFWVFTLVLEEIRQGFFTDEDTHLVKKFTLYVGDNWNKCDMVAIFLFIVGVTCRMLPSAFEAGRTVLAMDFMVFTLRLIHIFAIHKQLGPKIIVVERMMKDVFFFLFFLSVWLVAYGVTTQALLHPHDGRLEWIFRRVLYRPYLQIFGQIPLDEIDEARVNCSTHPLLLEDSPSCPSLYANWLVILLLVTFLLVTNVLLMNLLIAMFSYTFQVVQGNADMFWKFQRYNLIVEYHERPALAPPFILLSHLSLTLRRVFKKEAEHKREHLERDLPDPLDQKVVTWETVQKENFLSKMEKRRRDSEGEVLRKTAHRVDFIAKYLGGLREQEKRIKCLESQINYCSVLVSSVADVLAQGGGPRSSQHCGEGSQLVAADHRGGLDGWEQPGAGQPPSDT
Procedure, shortened: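 SyncroPatch 384 whole-cell recording at rt on CHO-K1 cells stably expressing human or mouse TRPM5. Intracellular solution had 2 mM Na-ATP and 5 μM free Ca2+. Cumulative doses 0.03–31.6 μM in 0.5% DMSO, 150 s each after 180 s vehicle. Current measured at the end of the +80 mV step, normalized to vehicle; pEC50 is the mean of ≥2 independent experiments.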

[5] = target: Transient receptor potential cation channel subfamily M member 8 (Homo sapiens, UniProt Q7Z2W7); test: Agonist activity at human TRPM8 expressed in HEK cells assessed as increase in menthol-induced intracellular calcium level measured after 1 hr by FLIPR assay; type: cell-based
Sequence of Transient receptor potential cation channel subfamily M member 8 (Q7Z2W7 whole entry): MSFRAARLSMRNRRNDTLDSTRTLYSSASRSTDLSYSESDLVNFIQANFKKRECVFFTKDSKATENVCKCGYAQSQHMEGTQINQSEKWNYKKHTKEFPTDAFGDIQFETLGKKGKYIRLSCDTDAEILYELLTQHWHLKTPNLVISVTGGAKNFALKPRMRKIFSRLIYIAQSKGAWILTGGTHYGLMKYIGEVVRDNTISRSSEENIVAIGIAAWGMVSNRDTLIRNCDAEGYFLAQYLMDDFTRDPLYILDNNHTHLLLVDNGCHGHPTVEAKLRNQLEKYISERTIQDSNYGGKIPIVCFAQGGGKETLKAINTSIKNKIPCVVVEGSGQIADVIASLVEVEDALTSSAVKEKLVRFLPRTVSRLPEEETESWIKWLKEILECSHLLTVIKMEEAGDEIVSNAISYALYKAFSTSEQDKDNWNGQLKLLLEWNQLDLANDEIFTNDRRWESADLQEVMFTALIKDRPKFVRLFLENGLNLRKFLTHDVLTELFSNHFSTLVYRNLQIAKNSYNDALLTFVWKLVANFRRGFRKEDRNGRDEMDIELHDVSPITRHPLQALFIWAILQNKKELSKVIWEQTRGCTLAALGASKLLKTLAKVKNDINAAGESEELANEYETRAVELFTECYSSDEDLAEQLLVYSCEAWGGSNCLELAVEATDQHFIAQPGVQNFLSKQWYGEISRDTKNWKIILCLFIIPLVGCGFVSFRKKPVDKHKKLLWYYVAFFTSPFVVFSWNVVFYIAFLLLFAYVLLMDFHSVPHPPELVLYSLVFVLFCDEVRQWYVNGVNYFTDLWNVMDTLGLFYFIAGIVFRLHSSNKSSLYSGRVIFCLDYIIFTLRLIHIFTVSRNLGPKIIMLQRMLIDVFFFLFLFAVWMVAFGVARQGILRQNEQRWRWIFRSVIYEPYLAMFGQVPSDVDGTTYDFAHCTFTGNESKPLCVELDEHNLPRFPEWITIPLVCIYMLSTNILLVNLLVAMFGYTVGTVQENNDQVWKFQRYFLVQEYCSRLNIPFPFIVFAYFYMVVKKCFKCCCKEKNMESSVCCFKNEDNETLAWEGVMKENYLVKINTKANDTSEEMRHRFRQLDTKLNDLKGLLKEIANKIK
Procedure, shortened: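 HEK cells with stable hTRPM8, 20,000/well on poly-D-lysine plates 24 h ahead. Loaded with calcium-6 dye and 2.5 mM probenecid, 1 h at 37 °C then 1 h at rt. First-addition calcium rise scaled to (−)menthol 100 μM final (100% control); pEC50 derived from the concentration–response. Final DMSO 0.5%; assay at rt.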

[6] = target: Transient receptor potential cation channel subfamily V member 4 (Homo sapiens, UniProt Q9HBA0); test: Agonist activity at human TRPV4 expressed in HEK cells assessed as increase in GSK1016790A-induced intracellular calcium level measured after 1 hr by FLIPR assay; type: cell-based
Sequence of Transient receptor potential cation channel subfamily V member 4 (Q9HBA0 whole entry): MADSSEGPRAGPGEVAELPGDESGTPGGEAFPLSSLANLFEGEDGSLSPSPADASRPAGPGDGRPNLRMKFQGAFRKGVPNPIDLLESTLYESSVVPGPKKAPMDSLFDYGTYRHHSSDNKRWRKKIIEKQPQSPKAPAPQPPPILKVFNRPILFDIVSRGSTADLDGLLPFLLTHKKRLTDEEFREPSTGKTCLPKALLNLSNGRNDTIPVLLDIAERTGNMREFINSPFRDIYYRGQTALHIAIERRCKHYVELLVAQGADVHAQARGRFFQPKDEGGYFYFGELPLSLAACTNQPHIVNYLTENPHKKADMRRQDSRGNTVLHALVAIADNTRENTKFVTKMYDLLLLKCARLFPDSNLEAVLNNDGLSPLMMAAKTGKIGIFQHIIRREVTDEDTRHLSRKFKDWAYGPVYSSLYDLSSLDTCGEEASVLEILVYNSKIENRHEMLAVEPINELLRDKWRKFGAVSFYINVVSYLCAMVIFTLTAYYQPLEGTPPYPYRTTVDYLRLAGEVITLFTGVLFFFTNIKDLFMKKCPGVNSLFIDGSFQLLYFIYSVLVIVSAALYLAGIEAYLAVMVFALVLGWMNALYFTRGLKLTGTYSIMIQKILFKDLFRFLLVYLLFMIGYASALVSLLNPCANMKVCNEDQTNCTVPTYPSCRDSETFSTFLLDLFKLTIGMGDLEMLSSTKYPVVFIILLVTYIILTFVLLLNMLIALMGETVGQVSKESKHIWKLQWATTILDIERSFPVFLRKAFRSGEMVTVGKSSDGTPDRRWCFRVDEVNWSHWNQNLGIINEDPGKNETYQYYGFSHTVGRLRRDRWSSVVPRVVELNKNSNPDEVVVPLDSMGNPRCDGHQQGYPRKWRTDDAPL

Papp A→B at 0.5 h [1] | fraction unbound at 5 h [2] | pEC50 [3] | pEC50 [4] | pEC50 [5] | pEC50 [6] | SMILES
4.1 ×10⁻⁶ cm/s | < 0.01 | 5.50 | 8.10 | < 4.80 | < 4.80 | Clc1cnc(CNc2cc3sncc3cc2Cl)s1
10.7 ×10⁻⁶ cm/s | < 0.01 | 5.20 | 7.36 | < 4.80 | < 4.80 | Clc1cnc(CNc2ccc3cnsc3c2)s1
12.6 ×10⁻⁶ cm/s | < 0.01 | 5.50 | 7.05 | < 4.80 | < 4.80 | Clc1cnc(CNc2ccc3sncc3c2)s1
